The subject of one data set is RXF 393. Put plainly: Growth inhibition of human RXF393 cells after 48 hrs by SRB assay. Type of data set: functional. Conditions: RXF 393, 48 h. For orientation: The SRB assay estimates cell density from bound dye.
For data set [1], the system named is U-373MG ATCC. Description: Inhibition of 3D tumor-like growth of human U373 cells assessed as decrease in ATP level at 5 to 10 uM treated for 24 hrs measured after 96 hrs by CellTiter-Glo assay. Type of data set: functional, cell-based. On the technique in general: ATP-based viability assays read luminescence as a measure of living cells.
Data set [2] concerns the target T1, NAD-dependent protein deacetylase sirtuin-2 (Homo sapiens) (UniProt Q8IXJ6).
T1 sequence (whole entry): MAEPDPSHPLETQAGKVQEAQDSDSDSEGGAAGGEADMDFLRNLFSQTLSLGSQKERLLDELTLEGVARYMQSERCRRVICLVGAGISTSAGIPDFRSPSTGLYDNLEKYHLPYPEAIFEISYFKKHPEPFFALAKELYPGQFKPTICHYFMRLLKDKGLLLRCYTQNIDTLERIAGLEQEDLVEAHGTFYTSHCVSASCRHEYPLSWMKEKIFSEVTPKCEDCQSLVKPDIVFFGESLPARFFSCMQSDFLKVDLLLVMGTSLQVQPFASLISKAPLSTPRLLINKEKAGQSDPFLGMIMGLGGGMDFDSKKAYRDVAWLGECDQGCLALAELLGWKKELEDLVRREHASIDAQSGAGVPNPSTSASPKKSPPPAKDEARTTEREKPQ
Description: Inhibition of SIRT2 in human U373 cells assessed as increase of alpha-tubulin acetylation at 2.5 uM after 8 hrs by Western blotting method relative to control. Type of data set: cell-based. A general note: A western blot detects proteins with antibodies after separation by electrophoresis.

Another data set has as its system RPMI-8226. Put plainly: Growth inhibition of human RPMI8226 cells after 48 hrs by SRB assay. Conditions: RPMI-8226, 48 h. In kind it is functional.
The test system of data set [3] is Hs 683. Description: Inhibition of 3D tumor-like growth of human Hs683 cells assessed as decrease in ATP level at 5 to 10 uM treated for 24 hrs measured after 96 hrs by CellTiter-Glo assay. In kind it is functional, cell-based. In short, it runs like this:
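Spheroids were grown from a starting suspension of 1 × 10^3 cells in 25 μL. Cells were pretreated 24 h with compound, then left untreated for 96 h. Spheroids were harvested and mixed with CellTiter-Glo 3D reagent, shaken 5 min and stabilized 25 min, then luminescence was read. Mean ± SD of three independent experiments.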

The subject of a further data set is SK-MEL-2. Put plainly: Growth inhibition of human SK-MEL-2 cells after 48 hrs by SRB assay. In kind it is functional. Conditions: SK-MEL-2, 48 h.
Data set [4] concerns the target T2, NAD-dependent protein deacetylase sirtuin-1 (Homo sapiens) (UniProt Q96EB6).
T2 sequence (whole entry): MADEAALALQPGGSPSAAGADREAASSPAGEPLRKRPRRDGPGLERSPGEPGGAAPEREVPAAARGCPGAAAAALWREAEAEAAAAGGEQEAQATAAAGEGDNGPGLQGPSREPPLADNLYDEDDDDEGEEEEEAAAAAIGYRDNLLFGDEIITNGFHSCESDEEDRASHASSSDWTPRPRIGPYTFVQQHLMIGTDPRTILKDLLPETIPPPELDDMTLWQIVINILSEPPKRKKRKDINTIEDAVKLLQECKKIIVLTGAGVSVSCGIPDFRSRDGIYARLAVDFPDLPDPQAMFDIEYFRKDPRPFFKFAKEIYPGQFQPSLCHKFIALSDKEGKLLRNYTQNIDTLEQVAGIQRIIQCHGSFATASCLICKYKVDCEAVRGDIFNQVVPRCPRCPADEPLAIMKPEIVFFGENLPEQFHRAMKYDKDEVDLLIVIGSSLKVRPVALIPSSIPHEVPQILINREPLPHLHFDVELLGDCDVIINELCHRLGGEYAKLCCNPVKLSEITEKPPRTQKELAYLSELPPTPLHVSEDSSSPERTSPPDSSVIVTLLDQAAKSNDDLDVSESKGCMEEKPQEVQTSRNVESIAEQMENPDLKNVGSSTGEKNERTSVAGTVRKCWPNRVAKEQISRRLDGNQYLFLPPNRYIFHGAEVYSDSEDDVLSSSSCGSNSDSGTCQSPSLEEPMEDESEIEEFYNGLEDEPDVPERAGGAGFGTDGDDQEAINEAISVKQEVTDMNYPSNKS
Put plainly: Inhibition of SIRT1 in human U373 cells assessed as increase of histone H4 acetylation at 5 uM after 8 hrs by Western blotting method relative to control. Type of data set: cell-based.

The target in data set [5] is T2, NAD-dependent protein deacetylase sirtuin-1 (Homo sapiens). Put plainly: Inhibition of SIRT1 in human Hs683 cells assessed as increase of histone H4 acetylation at 1 uM after 8 hrs by Western blotting method relative to control. Type of data set: cell-based.
The test system of data set [6] is Hs 683. Description: Potency index, ratio of sirtinol IC50 to test compound IC50 for human Hs683 cells. Type of data set: functional.
The next data set concerns PC-3. Description: Growth inhibition of human PC3 cells after 48 hrs by SRB assay. In kind it is functional. Conditions: PC-3, 48 h.
Another data set concerns PBMC. Put plainly: Cytotoxicity against human PBMC assessed as decrease in cell viability at 1 to 100 uM after 24 to 48 hrs. Type of data set: cell-based.
In data set [7] the test system is Hs 683. Put plainly: Potency index, ratio of AGK2 IC50 to test compound IC50 for human Hs683 cells. In kind it is functional.
Data set [8] deals with T2, NAD-dependent protein deacetylase sirtuin-1 (Homo sapiens). Description: Inhibition of SIRT1 in human Hs683 cells assessed as increase of histone H3K56 acetylation at 10 to 25 after 8 to 24 hrs by Western blotting method. Type of data set: cell-based. In outline:
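Cells treated with the compound, then histone H3K56 acetylation assessed by Western blot on histone extracts; histone H1 or Coomassie staining as loading control.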

A further data set deals with SN12C. Description: Growth inhibition of human SN12C cells after 48 hrs by SRB assay. In kind it is functional.
For data set [9], the system named is Hs 683. Description: Antitumor activity against CM-Dil fluorescent dye labeled human Hs683 cells xenografted in zebrafish embryo at 5 to 10 uM preincubated with tumor for 30 hrs followed by tumor implantation in zebra fish yolk sac measured after 72 hrs by fluorescence microscopy. Type of data set: functional, cell-based. In outline:
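Cells were pretreated in vitro at 5 or 10 μM for 30 or 36 h and labeled with CM-DiI 2 h before injection. Then 100–200 cells were injected into the yolk sac of wild-type zebrafish 48 h post-fertilization, anesthetized in 0.02% tricaine. Embryos were kept 72 h at 28.5 °C in Danieau solution with 0.003% phenylthiourea, and fluorescence was quantified in eight fish per condition.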

For data set [10], the system named is U-373MG ATCC. Put plainly: Cell cycle arrest in human U373 cells assessed as accumulation at G1 phase at IC50 after 24 to 48 hrs by propidium iodide staining-based flow cytometry. In kind it is functional. In short, it runs like this: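 Cells were exposed to compound at the IC50 for each line from the 72 h MTT assay, or to a reference HDAC inhibitor at 2 μM. Cell cycle distribution was analyzed after 24 and 48 h. Results are mean ± SD of three independent experiments, with p values against control cells.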

The next data set deals with HCT-116. Description: Growth inhibition of human HCT116 cells after 48 hrs by SRB assay. Type of data set: functional. Conditions: HCT-116, 48 h.
The next data set has as its system KB-HU. Put plainly: Antiproliferative activity against human KB-HU cells overexpressing ribonucleotide reductase subunit 2 after 72 hrs by MTT assay. Type of data set: functional, cell-based. In outline:
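MTT assay: cells in RPMI 1640 with 10% heat-inactivated FCS at 37 °C and 5% CO2 were seeded 24 h before treatment. They were exposed 72 h to compound at 0.01–100 μM, with DMSO as solvent.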

Another data set concerns MDA-MB-231. Put plainly: Growth inhibition of human MDA-MB-231 cells after 48 hrs by SRB assay. Type of data set: functional. Conditions: MDA-MB-231, 48 h.
The test system of a further data set is U-251. Put plainly: Growth inhibition of human U251 cells after 48 hrs by SRB assay. Conditions: U-251, 48 h. In kind it is functional.

Structures are written as SMILES. Active and inactive are the calls of the source. The calls are words filed in the database; no cut-off is given here.

In the case of `CC(C)(C)OC(=O)Nc1ccc2c(c1)C(NC(=O)Nc1cccc(C#N)c1)CC(C)(C)O2` (stereo not given), the GI50 in the data set on RXF 393 is 6.17 µM; in the data set with RPMI-8226, 1.62 µM; with SK-MEL-2, 5.37 µM; with PC-3, 0.759 µM; in the data set on SN12C, 5.5 µM; with HCT-116 it was 1.74 µM. The figures for the GI50 in the data set on MDA-MB-231 and with U-251 were 4.27 µM and 1.48 µM, respectively. The inhibition result (in the data set with U-373MG ATCC [1]; in the data set on Hs 683 [3]; in data set [8]) was “Active” each time. In addition, the results for the fold change (FC) in data set [2], in [4] and in data set [5] were 1.4, 1.3 and 1.3, respectively. Further, the “Ratio IC50” value with Hs 683 [6] is recorded as 6; in the data set on Hs 683 [7], 6 - 14. For the same compound, the Activity result in the data set with PBMC is on record as “Non-Toxic”. Also, the result in the data set with Hs 683 [9], in the data set with U-373MG ATCC [10] and in the data set with KB-HU was Active.

As usually defined, the GI50 is the concentration that inhibits growth by half. A lower GI50 goes with more potent growth inhibition.

Values taken from ChEMBL document CHEMBL4052637, “Discovery and Characterization of R/S-N-3-Cyanophenyl-N'-(6-tert-butoxycarbonylamino-3,4-dihydro-2,2-dimethyl-2H-1-benzopyran-4-yl)urea, a New Histone Deacetylase Class III Inhibitor Exerting Antiproliferative Activity against Cancer Cell Lines” (J Med Chem, 2017).
